Screens: PubChem, several laboratories
Pf gamet viab – P. falciparum stage V gametocyte viability inhibition | P. falciparum stage V gametocytes, ATP luminescence, 24 h | inhibition, % at 10.9 µM | hit rate 0.065% among 150,000 | AID 743093;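 active = inhibition above the mean plus 3 SD of compounds within the control limits, set per campaign, cut at about 38% in these data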
STAT1 activator – STAT1 signaling activation; hit rate 2.6% among 200,000; NIH 3T3 STAT1-luciferase reporter, IFN-gamma, luminescence; 100% = IFN-gamma alone, no compound; AID 932; activation (% of control), % at 5.5 µM;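 active = activation above the screen-wide mean activation plus 3 SD, cut at about 130% in these data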
NF-kB expr up – compounds increasing NF-kB expression in human neuronal cells; NF-kB reporter expression; stronger effect = higher value; fold change at 12.5 µM; hit rate 1.6% among 190,000; in the data active = fold change above about 3.3
STAT1 blocker – STAT1 signaling inhibition. NIH 3T3 STAT1-luciferase reporter, IFN-gamma, luminescence. inhibition, % at 5.5 µM. hit rate 0.35% among 200,000. AID 920;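 active = inhibition above a set limit, the mean inhibition across all tested compounds plus 3 SD, cut at about 34% in these data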
STAT3 activator – STAT3 signaling activation; U3A cells, IL-6 STAT3-luciferase reporter, luminescence; 100% = signal with IL-6 EC80 alone; activation (% of control), % at 5.6 µM; hit rate 0.91% among 190,000; AID 871;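 active = activation above the screen-wide mean of compound activation plus 3 SD, cut at about 130% in these data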
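Detection: reporter luminescence signal / Assay system: STAT1-lacking human U3A cells, STAT3 luciferase reporter / Incubation: compound pre-incubation 1 h before IL-6, then 6 h stimulation at 37 °C / Control set: IL-6-only high control / Read-out: % activation relative to IL-6 control / Probe or stimulus: Interleukin-6, 33 ng/mL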
APP 5'UTR act – activates APP 5'UTR luciferase reporter. activation, % at 2 µM. hit rate 1% among 190,000. SH-SY5Y APP 5'UTR luciferase reporter, luminescence; zero percent = DMSO vehicle wells;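 active = activation above a set limit, based on mean plus 3 SD of controls, cut at about 140% in these data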
Each line names hits and unclear results; the compound was inactive in the other large screens. Most compounds without a hit are left out; they make up all but 3.9% or so of the library.

COc1cc([N+](=O)[O-])ccc1NC(=O)Nc1ccc2c(c1)OCCO2	none
Cc1cc(C)nc(NC(=O)CSc2nc3ccccc3s2)n1	none (no result: Pf gamet viab)
O=C(Nc1ccc2c(c1)CCC2)c1ccc(Cl)nc1	STAT1 activator 162.9, NF-kB expr up 4, STAT3 activator 137.1 (no result: Pf gamet viab)
COc1ccccc1C(=O)Nc1ccc(N2CCN(C(C)=O)CC2)cc1	none
COC(=O)CSc1nc2cc(OC)ccc2cc1C#N	STAT1 activator 142, NF-kB expr up 14, APP 5'UTR act 155 (no result: Pf gamet viab)
CC(C)CC(=O)N1CCC(N(CCc2ccccc2)Cc2ccccc2)CC1	none (no result: STAT1 activator, NF-kB expr up, STAT1 blocker, STAT3 activator, APP 5'UTR act)
O=C(Cn1cnc2c(oc3ccccc32)c1=O)c1ccccc1	STAT1 activator 148.4
CC(=O)c1c(C)[nH]c(C(=O)OCC(=O)NCCc2ccc(F)cc2)c1C	none (no result: Pf gamet viab)
COc1ccc2c(C)cc(Sc3nnnn3-c3ccccc3)nc2c1	NF-kB expr up 3.4
Clc1ccc(-c2nnc(NC3=NCCCCC3)o2)cc1	APP 5'UTR act 151.7 (no result: Pf gamet viab)
Cc1ccc(S(=O)(=O)/N=C2/C=C(Sc3ncn[nH]3)C(=O)c3ccccc32)c(C)c1	STAT3 activator 142.3 (no result: Pf gamet viab)
O=C(/C=C/c1ccccc1)C1C(=O)c2ccccc2C1=O	none (no result: Pf gamet viab)
O=C(Nc1ccc(N2CCCCC2)cc1)c1ccccn1	STAT1 blocker 95.7 (no result: Pf gamet viab)
O=C(CN1CCc2ccccc2C1)NC1CCCC1	none
COc1cccc(Nc2nc(-c3ccc4c(c3)OCCO4)cs2)c1	STAT1 activator 148, APP 5'UTR act 162
CCOC(=O)c1sc2nc3c(cc2c1N)COC(C)(C)C3	STAT1 activator 136.0, NF-kB expr up 5.9 (no result: Pf gamet viab)
CC(=O)CSc1nc2cc3c(cc2cc1C#N)OCCO3	NF-kB expr up 5.7
CN(/N=C/c1cccnc1)c1cnc2ccccc2n1	STAT1 activator 172, STAT3 activator 152, APP 5'UTR act 170
CCOc1ccc(C(=O)Nc2cccc(C(=O)O)c2C)cc1Cl	NF-kB expr up 3.45, STAT1 blocker 50.9
COc1ccccc1C(=O)Nc1ccc2c3c(cccc13)CC2	STAT1 activator 131.9 (no result: Pf gamet viab)
CC1(c2nnc(Cc3ccccc3)o2)CC(c2ccccc2Br)=NO1 (stereo not given)	none (no result: STAT1 activator, NF-kB expr up, STAT1 blocker, STAT3 activator, APP 5'UTR act)
Cc1ccc2nc(-c3cccc(S(=O)(=O)N(C)C)c3)cn2c1	STAT1 activator 136.2 (no result: Pf gamet viab)
COc1ccccc1N1C(=O)CC(Sc2n[nH]c(-c3cccc(C)c3)n2)C1=O (stereo not given)	none
Brc1ccc(-c2csc(N3CCCCCC3)n2)cc1	none (no result: STAT1 activator, NF-kB expr up, STAT1 blocker, STAT3 activator, APP 5'UTR act)
O=C(Nc1ccccc1)c1ccc(CSc2ncccn2)cc1	STAT1 activator 139, APP 5'UTR act 152 (no result: Pf gamet viab)
Cc1cccc(N(C(=O)c2ccc(CN3CCOCC3)o2)C(C(=O)NC(C)(C)C)c2ccc(F)cc2)c1 (stereo not given)	none (no result: Pf gamet viab)
C/C(=N\Nc1nc(C(C)(C)C)cs1)c1ccccc1	none (no result: STAT1 activator, NF-kB expr up, STAT1 blocker, STAT3 activator, APP 5'UTR act)
COC(=O)c1ccc(-c2nc3ccc(C)cc3o2)cc1	NF-kB expr up 7
Cn1cccc1C(=O)C(=O)Nc1cccc(Cl)c1Cl	STAT1 activator 147.0, NF-kB expr up 3.64, STAT3 activator 156.7
Cc1ccc(N2CC(=O)N(NC(=O)c3sc4nc(C)cc(C)c4c3N)CC2=O)cc1	none (no result: STAT1 activator, NF-kB expr up, STAT1 blocker, STAT3 activator, APP 5'UTR act)
O=C(O)C1C2CCC(O2)C1C(=O)Nc1ccccc1Br (stereo not given)	none (no result: STAT1 activator, NF-kB expr up, STAT1 blocker, STAT3 activator, APP 5'UTR act)
CCOC(=O)c1c(N/N=C/c2cccnc2)n[nH]c1C	none (no result: STAT1 activator, NF-kB expr up, STAT1 blocker, STAT3 activator, APP 5'UTR act)
CCOc1ccc(C(=O)Nc2ccccc2-c2ccccc2)cc1Cl	none (no result: Pf gamet viab)
O=C(CSc1nnnn1-c1ccccc1)Nc1nsc(-c2ccccc2)n1	NF-kB expr up 7.9
CC1CCCCC1NC1=NCCCS1 (stereo not given)	none (no result: Pf gamet viab)
COc1ccc2c(c1OC)C(=O)N(c1cccc(C)c1)C2	STAT1 activator 135, NF-kB expr up 5.2
O=c1oc2cc(Br)ccc2n1CSC1=NCCS1	NF-kB expr up 7.66
CC/C(=N\NC(=O)c1csc(C)c1C)c1cccs1	STAT1 activator 138, NF-kB expr up 5.2 (no result: Pf gamet viab)
COc1cc([N+](=O)[O-])cc(/C=N\NC(=O)C2COc3ccccc3O2)c1O (stereo not given)	none (no result: STAT1 activator, NF-kB expr up, STAT1 blocker, STAT3 activator, APP 5'UTR act)
Fc1cccc(Cl)c1CNCc1cccnc1	none (no result: STAT1 activator, NF-kB expr up, STAT1 blocker, STAT3 activator, APP 5'UTR act)
COC(=O)c1cc(-c2ccc(OC)cc2)n[nH]1	none
O=C(Nc1ccc2c(c1)OCO2)c1cccc(Cl)c1	STAT1 activator 129
Cc1ccccc1-c1noc(-c2ccc(Cl)cc2)n1	NF-kB expr up 3.38 (no result: Pf gamet viab)
CC(C)(C)NC(=O)Nc1cccc(Cl)c1Cl	none
NS(=O)(=O)c1ccc(CCNC(=O)COC(=O)CN2C(=O)C3CCCCC3C2=O)cc1 (stereo not given)	none
Cc1cccc(C(=O)NC(=S)Nc2c(C)n(C)n(-c3ccccc3)c2=O)c1	none (no result: STAT1 activator, NF-kB expr up, STAT1 blocker, STAT3 activator, APP 5'UTR act)
COc1cccc(OC)c1C(=O)Nc1ccc2c3c(cccc13)CC2	none (no result: Pf gamet viab)
O=C(COc1ncnc2ccccc12)NCC1CCCO1 (stereo not given)	none
